ChEMBL document CHEMBL1127791, “Design, synthesis, and biological evaluation of cosalane, a novel anti-HIV agent which inhibits multiple features of virus reproduction” (J Med Chem, 1994)

Legend:
[1] = tested on: Human immunodeficiency virus; test: Effective concentration required for antiviral activity against HIV strain 205 by XTT assay; type: functional, organism-based; settings: Human immunodeficiency virus 1
Summary of the method: (§1)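 CEM-SS cells, 5000/well in RPMI 1640 with 5% FBS, 2 mM L-glutamine and gentamycin, were infected with each HIV strain at MOI 0.01 with serially diluted drug. They were incubated 6 days at 37 °C in 5% CO₂. Viability was read by XTT, and EC₅₀ for protection from virus-induced killing was calculated.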

[2] = tested on: Human immunodeficiency virus; test: Effective concentration required for antiviral activity against HIV strain LAV by XTT assay; type: functional, organism-based; settings: Human immunodeficiency virus 1; summary of the method: as §1
[3] = tested on: Human immunodeficiency virus; test: Effective concentration required for antiviral activity against HIV strain BAKI (syncytia inducing) by XTT assay; type: functional, organism-based; settings: Human immunodeficiency virus 1
[4] = tested on: Human immunodeficiency virus; test: Effective concentration required for antiviral activity against HIV strain WOME (syncytia inducing) by XTT assay; type: functional, organism-based; settings: Human immunodeficiency virus 1
[5] = tested on: Human immunodeficiency virus; test: Effective concentration required for antiviral activity against HIV strain SKI by XTT assay; type: functional, organism-based; settings: Human immunodeficiency virus 1; summary of the method: as §1
B(EBV+) = test: Effective concentration required for antiviral activity against B(EBV+) cell line of AA5 cells of Human by XTT assay; type: functional, cell-based
Summary of the method: (§2)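 Human T, B or macrophage-type cell lines were infected with HIV-1 RF in complete RPMI medium with serially diluted drug and cultured 6 days at 37 °C. Inhibition was read by XTT in cytopathically infected cells, or by supernatant RT activity or p24 ELISA in noncytopathically infected cells. EC₅₀ was calculated.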

[6] = tested on: Human immunodeficiency virus; test: Effective concentration required for antiviral activity against HIV strain G9106 (AZT-resistant strain) by XTT assay; type: functional, organism-based; settings: Human immunodeficiency virus 1; summary of the method: as §1
BxT = test: Effective concentration required for antiviral activity against BxT cell line of 174xCEM cells of Human by XTT assay; type: functional, cell-based; summary of the method: as §2
CEM-SS [7] = test: Effective concentration required for antiviral activity against T cell line of CEM-SS cells of Human by XTT assay; type: functional, cell-based; summary of the method: as §2
[8] = tested on: Human immunodeficiency virus; test: Effective concentration required for antiviral activity against HIV strain A17 (pyridinone-resistant strain) by XTT assay; type: functional, organism-based; settings: Human immunodeficiency virus 1; summary of the method: as §1
U-937 = test: Effective concentration required for antiviral activity against Macrophage cell line of U937 cells of Human by XTT assay; type: functional, cell-based; summary of the method: as §2
MT2 = test: Effective concentration required for antiviral activity against HIV strain IIIB in MT-2 cells by XTT assay; type: functional, cell-based; settings: Homo sapiens
Summary of the method: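 HIV-1 IIIB was tested in MT-2 cells in a microtiter XTT cytopathicity assay. Serially diluted drug was added to cells infected at MOI 0.01 and incubated 6 days at 37 °C in 5% CO₂. EC₅₀ for cellular protection was calculated from XTT viability.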

[9] = tested on: Human immunodeficiency virus; test: Effective concentration required for antiviral activity against HIV strain G by XTT assay; type: functional, organism-based; settings: Human immunodeficiency virus 1; summary of the method: as §1
[10] = tested on: Human immunodeficiency virus; test: Effective concentration required for antiviral activity against HIV strain WEJO (syncytia inducing) by XTT assay; type: functional, organism-based; settings: Human immunodeficiency virus 1
[11] = tested on: Human immunodeficiency virus; test: Effective concentration required for antiviral activity against HIV strain VIHU (nonsyncytia inducing) by XTT assay; type: functional, organism-based; settings: Human immunodeficiency virus 1
[12] = tested on: Human immunodeficiency virus; test: Effective concentration required for antiviral activity against HIV strain TP1 by XTT assay; type: functional, organism-based; settings: Human immunodeficiency virus 1; summary of the method: as §1
PBL = test: Effective concentration required for antiviral activity against lymphocyte cell line of PBL cells of Human by […]; type: functional, cell-based
Summary of the method: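 PHA-stimulated fresh human PBLs were infected with clinical HIV-1 isolate WEJO in the presence of drug. Culture supernatants were assayed for RT and/or p24 by antigen-capture ELISA to give EC₅₀.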

[13] = tested on: Human immunodeficiency virus; test: Effective concentration required for antiviral activity against HIV strain RF by XTT assay; type: functional, organism-based; settings: Human immunodeficiency virus 1; summary of the method: as §1
[14] = tested on: Human immunodeficiency virus 2; test: Effective concentration required for antiviral activity against HIV strain MS (HIV-2) by XTT assay; type: functional, organism-based; summary of the method: as §1
M = test: Effective concentration required for antiviral activity against M cell line of macrophage cells of Human by p24 ELISA
[15] = tested on: Human immunodeficiency virus; test: Effective concentration required for antiviral activity against HIV strain MN by XTT assay; type: functional, organism-based; settings: Human immunodeficiency virus 1; summary of the method: as §1
[16] = tested on: Human immunodeficiency virus; test: Effective concentration required for antiviral activity against HIV strain MCK by XTT assay; type: functional, organism-based; settings: Human immunodeficiency virus 1; summary of the method: as §1
[17] = tested on: Human immunodeficiency virus; test: Effective concentration required for antiviral activity against HIV strain 214 by XTT assay; type: functional, organism-based; settings: Human immunodeficiency virus 1; summary of the method: as §1
CEM-SS [18] = test: Effective concentration required for antiviral activity against HIV strain IIIB in CEM-SS cells by XTT assay; type: functional, cell-based; settings: Homo sapiens; summary of the method: as §1
[19] = tested on: Human immunodeficiency virus; test: Effective concentration required for antiviral activity against HIV strain PM16 by XTT assay; type: functional, organism-based; settings: Human immunodeficiency virus 1; summary of the method: as §1
MT4 = test: Effective concentration required for antiviral activity against T (HTLV-1+)cell line of MT-4 cells of Human by XTT assay; type: functional, cell-based; summary of the method: as §2

SMILES | EC50 [1] [µM] | EC50 [2] [µM] | EC50 [3] [µM] | EC50 [4] [µM] | EC50 [5] [µM] | EC50 (B(EBV+)) [µM] | EC50 [6] [µM] | EC50 (BxT) [µM] | EC50 (CEM-SS [7]) [µM] | EC50 [8] [µM] | EC50 (U-937) [µM] | EC50 (MT2) [µM] | EC50 [9] [µM] | EC50 [10] [µM] | EC50 [11] [µM] | EC50 [12] [µM] | EC50 (PBL) [µM] | EC50 [14] [µM] | EC50 (M) [µM] | EC50 [15] [µM] | further results
CC(C)CCCC(C)[C@H]1CC[C@H]2[C@@H]3CCC4C[C@@H](CCC=C(c5cc(Cl)c(O)c(C(=O)O)c5)c5cc(Cl)c(O)c(C(=O)O)c5)CC[C@]4(C)[C@H]3CC[C@]12C (stereo partly specified) | 6.7 | 14.4 | 48.1 | 69.9 | 20.6 | 6.6 | 6.6 | 6.1 | 5.1 | 4.3 | 7.4 | 3.4 | 2.2 | 44.8 | 80.2 | 6.5 | 44.8 | 22.5 | 19.7 | 8.8 | EC50 [13]: 1.7 µM; EC50 [16]: 2.1 µM; EC50 [17]: 7.1 µM; EC50 (CEM-SS [18]): 6.8 µM; EC50 [19]: 6.6 µM; EC50 (MT4): 20 µM
Cc1cn([C@H]2C[C@H](N=[N+]=[N-])[C@@H](CO)O2)c(=O)[nH]c1=O [ZIDOVUDINE] | 0.009 | 0.008 | 0.01 | 0.006 | 0.013 | 0.001 | > 0.1 | 0.055 | 0.095 | 0.002 | 0.03 | 0.003 | 0.002 | 0.018 | 0.02 | 0.006 | 0.029 | 0.002 | 0.015 | 0.004 | EC50 [16]: 0.002 µM; EC50 [17]: 0.009 µM; EC50 (CEM-SS [18]): 0.004 µM; EC50 [19]: 0.011 µM; EC50 (MT4): 0.085 µM
